Reference: ChEMBL document CHEMBL1240500, “Peptidyl alpha-ketoamides with nucleobases, methylpiperazine, and dimethylaminoalkyl substituents as calpain inhibitors” (J Med Chem, 2010)

Assays:
[1] = target: Cathepsin B (Homo sapiens, UniProt P07858); assay: Inhibition of human liver cathepsin B
Procedure, shortened: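 Human liver cathepsin B was DTT-activated (final 0.4 µM) in 0.1 M NaHPO4 pH 6.0 with 1.25 mM EDTA, 0.01% Brij and <5% DMSO. Cbz-Arg-Arg-AMC was used at 0.5, 0.2 and 0.1 µM, with ≥5 inhibitor concentrations. AMC fluorescence was read at ex 360/em 465 nm. Ki was taken from Dixon plots of 1/v versus [I].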

[2] = target: T1, Calpain-1 catalytic subunit (Sus scrofa, UniProt P35750); assay: Inhibition of porcine erythrocyte calpain 1
T1 sequence (P35750 whole entry): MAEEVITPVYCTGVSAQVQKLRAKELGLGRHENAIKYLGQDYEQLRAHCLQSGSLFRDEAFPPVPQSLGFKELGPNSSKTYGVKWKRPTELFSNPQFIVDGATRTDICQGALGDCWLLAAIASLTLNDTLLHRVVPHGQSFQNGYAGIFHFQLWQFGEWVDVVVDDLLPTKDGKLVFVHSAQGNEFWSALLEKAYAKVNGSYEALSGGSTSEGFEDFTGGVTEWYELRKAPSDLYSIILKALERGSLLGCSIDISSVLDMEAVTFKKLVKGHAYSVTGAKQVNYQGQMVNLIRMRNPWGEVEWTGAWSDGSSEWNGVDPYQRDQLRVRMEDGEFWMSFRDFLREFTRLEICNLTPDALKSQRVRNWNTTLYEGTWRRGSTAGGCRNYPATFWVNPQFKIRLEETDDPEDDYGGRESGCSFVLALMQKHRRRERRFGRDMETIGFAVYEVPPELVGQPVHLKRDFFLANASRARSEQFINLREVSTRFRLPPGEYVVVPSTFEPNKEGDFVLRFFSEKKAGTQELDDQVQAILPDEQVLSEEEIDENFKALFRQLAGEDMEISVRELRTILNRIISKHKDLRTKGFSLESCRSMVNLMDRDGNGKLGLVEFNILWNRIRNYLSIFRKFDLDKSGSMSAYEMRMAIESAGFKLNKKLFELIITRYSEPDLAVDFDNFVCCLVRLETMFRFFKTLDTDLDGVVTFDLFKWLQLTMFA

[3] = target: T2, Calpain-2 catalytic subunit (Sus scrofa, UniProt P43367); assay: Inhibition of porcine kidney calpain 2
T2 sequence (P43367 whole entry): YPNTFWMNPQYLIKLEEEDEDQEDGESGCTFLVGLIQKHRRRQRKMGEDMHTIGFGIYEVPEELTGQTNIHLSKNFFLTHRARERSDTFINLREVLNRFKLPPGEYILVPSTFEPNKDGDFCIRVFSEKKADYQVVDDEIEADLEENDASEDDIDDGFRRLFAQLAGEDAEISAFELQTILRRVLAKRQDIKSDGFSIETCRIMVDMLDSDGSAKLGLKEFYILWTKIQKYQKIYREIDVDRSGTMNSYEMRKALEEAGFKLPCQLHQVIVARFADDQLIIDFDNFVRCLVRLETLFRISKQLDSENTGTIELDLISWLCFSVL

[4] = target: T3, Calpain-1 catalytic subunit (Sus scrofa) (UniProt P35750); assay: Ratio of compound Ki to AK295 Ki for porcine erythrocyte calpain 1
T3 sequence (whole entry): T1 sequence (P35750 whole entry)

[5] = Drug level in C57BL/6 mouse brain at 24 mg/kg, sc after 8 hrs by HPLC analysis; type: ADME, organism-based; set-up: dose 24 mg/kg, route subcutaneous; settings: read-out: Drug uptake
Procedure, shortened: (§1)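 7-week-old female C57BL/6 mice (N = 3 per time point) got 24 mg/kg subcutaneously, were perfused with buffered saline at 37 °C, and were killed at 1, 2, 4 or 8 h. Brain was homogenized 5% w/v in water with internal standard spiked in. LC-MS/MS used ESI+ MRM and a Symmetry Shield C18 column. Quantitation was by peak-area ratio against plasma calibration standards.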

[6] = Drug level in C57BL/6 mouse brain at 24 mg/kg, sc after 2 hrs by HPLC analysis; type: ADME, organism-based; set-up: dose 24 mg/kg, route subcutaneous; settings: read-out: Drug uptake; procedure, shortened: as §1
[7] = Drug level in C57BL/6 mouse spleen at 24 mg/kg, sc after 1 hr by HPLC analysis; type: ADME, organism-based; set-up: dose 24 mg/kg, route subcutaneous; settings: read-out: Drug uptake
Procedure, shortened: (§2)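 7-week-old female C57BL/6 mice got 24 mg/kg subcutaneously (N = 2) or intravenously (N = 3). They were perfused with buffered saline at 37 °C and killed at 1 h. Tissues were homogenized 5% w/v in water with internal standard. LC-MS/MS used ESI+ MRM and a Zorbax Extend C18 column. Concentration came from the analyte/internal-standard area ratio against calibration standards made in undosed control tissue (0.10–1.00 µM). Errors came from repeat injections.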

[8] = Drug level in C57BL/6 mouse heart at 24 mg/kg, sc after 1 hr by HPLC analysis; type: ADME, organism-based; set-up: dose 24 mg/kg, route subcutaneous; settings: read-out: Drug uptake; procedure, shortened: as §2
[9] = Drug level in C57BL/6 mouse peripheral nerve at 24 mg/kg, iv after 1 hr by HPLC analysis; type: ADME, organism-based; set-up: dose 24 mg/kg, route intravenous; settings: read-out: Drug uptake; procedure, shortened: as §2
[10] = Drug level in C57BL/6 mouse liver at 24 mg/kg, sc after 1 hr by HPLC analysis; type: ADME, organism-based; set-up: dose 24 mg/kg, route subcutaneous; settings: read-out: Drug uptake; procedure, shortened: as §2
[11] = Drug level in C57BL/6 mouse liver at 24 mg/kg, iv after 1 hr by HPLC analysis; type: ADME, organism-based; set-up: dose 24 mg/kg, route intravenous; settings: read-out: Drug uptake; procedure, shortened: as §2
[12] = Drug level in C57BL/6 mouse serum at 24 mg/kg, sc after 1 hr by HPLC analysis; type: ADME, organism-based; set-up: dose 24 mg/kg, route subcutaneous; settings: read-out: Drug uptake; procedure, shortened: as §2
[13] = Drug level in C57BL/6 mouse heart at 24 mg/kg, iv after 1 hr by HPLC analysis; type: ADME, organism-based; set-up: dose 24 mg/kg, route intravenous; settings: read-out: Drug uptake; procedure, shortened: as §2
[14] = Drug level in C57BL/6 mouse spleen at 24 mg/kg, iv after 1 hr by HPLC analysis; type: ADME, organism-based; set-up: dose 24 mg/kg, route intravenous; settings: read-out: Drug uptake; procedure, shortened: as §2
[15] = Drug level in C57BL/6 mouse kidney at 24 mg/kg, iv after 1 hr by HPLC analysis; type: ADME, organism-based; set-up: dose 24 mg/kg, route intravenous; settings: read-out: Drug uptake; procedure, shortened: as §2
[16] = Drug level in C57BL/6 mouse kidney at 24 mg/kg, sc after 1 hr by HPLC analysis; type: ADME, organism-based; set-up: dose 24 mg/kg, route subcutaneous; settings: read-out: Drug uptake; procedure, shortened: as §2

SMILES | Ki [1] [nM] | Ki [2] [nM] | Ki [3] [nM] | Ratio [4] | further results
CC(C)C[C@H](NC(=O)OCc1ccccc1)C(=O)NC(Cc1ccccc1)C(=O)C(=O)NCCN(C)C (some centres undefined) | 475000 | 711 | 3520 |  | 
CC(C)C[C@H](NC(=O)OCc1ccccc1)C(=O)NC(Cc1ccccc1)C(=O)C(=O)NCCCn1ccc(N)nc1=O (some centres undefined) | 440 | 480 | 438 |  | 
CCC(NC(=O)[C@H](CC(C)C)NC(=O)OCc1ccccc1)C(=O)C(=O)NCCCn1cnc2c(N)ncnc21 (some centres undefined) | 800 | 53 | 70 | 3 | concentration at 8 h [5]: 1170 ng/g
CC(C)C[C@H](NC(=O)OCc1ccccc1)C(=O)NC(Cc1ccccc1)C(=O)C(=O)NCCCn1cnc2c(N)ncnc21 (some centres undefined) | 1750 | 55 | 68 | 3 | 
CCC(NC(=O)[C@H](CC(C)C)NC(=O)OCc1ccccc1)C(=O)C(=O)NCCCN1CCN(C)CC1 (some centres undefined) | 1420 | 640 | 286 |  | concentration at 2 h [6]: 1140 ng/g
CCC(NC(=O)[C@H](CC(C)C)NC(=O)OCc1ccccc1)C(=O)C(=O)NCCCN1CCOCC1 (some centres undefined) | 6900 | 150 | 41 |  | concentration at 1 h [7]: 1380 ng/g; concentration at 1 h [8]: 541 ng/g; concentration at 1 h [9]: 333 ng/g; concentration at 1 h [10]: 1550 ng/g; concentration at 1 h [11]: 943 ng/g; concentration at 1 h [12]: 895 ng/g; concentration at 1 h [13]: 561 ng/g; concentration at 1 h [14]: 1320 ng/g; concentration at 1 h [15]: 1820 ng/g; concentration at 1 h [16]: 936 ng/g
CCC(NC(=O)[C@H](CC(C)C)NC(=O)OCc1ccccc1)C(=O)C(=O)NCCCn1ccc(N)nc1=O (some centres undefined) | 750 | 165 | 1140 |  | 
CC(C)C[C@H](NC(=O)OCc1ccccc1)C(=O)NC(Cc1ccccc1)C(=O)C(=O)NCCCN(C)C (some centres undefined) | 75500 | 226 | 844 |  | 
COc1nc(N)c2ncn(CCCNC(=O)C(=O)C(Cc3ccccc3)NC(=O)[C@H](CC(C)C)NC(=O)OCc3ccccc3)c2n1 (some centres undefined) | 2340 | 41 | 209 | 3 | 
CCC(NC(=O)[C@H](CC(C)C)NC(=O)OCc1ccccc1)C(=O)C(=O)NCCCn1cnc2c(N)nc(OC)nc21 (some centres undefined) | 880 | 23 | 77 | 3 | 
CC(C)C[C@H](NC(=O)OCc1ccccc1)C(=O)NC(Cc1ccccc1)C(=O)C(=O)NCCCN1CCN(C)CC1 (some centres undefined) | 111000 | 1370 | 6360 |  | 
